Assays:
[1] = biological target: T1, Peroxisome proliferator-activated receptor gamma (Homo sapiens) (UniProt P37231); assay: Transactivation of GAL4-fused human PPARgamma ligand binding domain expressed in African green monkey COS7 cells at 10 uM after 42 hrs by dual luciferase reporter gene assay relative to pioglitazone; format: cell-based; conditions: COS-7
T1 sequence (whole entry): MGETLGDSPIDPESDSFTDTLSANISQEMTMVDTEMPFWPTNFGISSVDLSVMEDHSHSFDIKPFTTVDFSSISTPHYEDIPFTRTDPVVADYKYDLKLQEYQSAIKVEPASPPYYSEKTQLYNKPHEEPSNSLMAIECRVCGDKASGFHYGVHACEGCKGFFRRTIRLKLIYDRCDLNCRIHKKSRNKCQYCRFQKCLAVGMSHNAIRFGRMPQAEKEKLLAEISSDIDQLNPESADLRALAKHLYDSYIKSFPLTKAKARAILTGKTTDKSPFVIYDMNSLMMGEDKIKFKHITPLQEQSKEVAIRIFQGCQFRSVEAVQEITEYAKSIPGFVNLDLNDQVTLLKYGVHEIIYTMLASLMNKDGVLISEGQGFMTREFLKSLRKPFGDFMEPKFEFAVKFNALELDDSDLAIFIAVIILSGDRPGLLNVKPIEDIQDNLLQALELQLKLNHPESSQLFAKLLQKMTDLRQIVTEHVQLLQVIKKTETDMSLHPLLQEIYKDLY
How it was run: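 COS-7 cells seeded at 10^4 cells/well in DMEM with 10% FCS, grown 24 h at 37 °C, 5% CO2. Transiently transfected in serum- and antibiotic-free medium with pGal5-TK-Luc (30 ng), pGal4-PPARγ-LBD (3 ng) and pRenilla-CMV (1 ng). Compounds or DMSO vehicle added after 4 h, triplicates; dual-luciferase read after 42 h. Activation relative to pioglitazone.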

[2] = biological target: T1, Peroxisome proliferator-activated receptor gamma (Homo sapiens); assay: Displacement of Fluoromone from GST-tagged recombinant human PPARgamma ligand binding domain at 10 uM by LanthaScreen TR-FRET assay relative to pioglitazone
How it was run: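 Recombinant GST-tagged PPARγ LBD incubated with terbium-labelled anti-GST antibody and fluorescein-labelled pan-PPAR agonist Fluoromone (5 nM), triplicates; DMSO negative control, pioglitazone and telmisartan positive controls. TR-FRET read as 520/495 nm emission ratio; compound autofluorescence subtracted as blank. Displacement expressed relative to pioglitazone.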

[3] = biological target: T2, Peroxisome proliferator-activated receptor gamma (Homo sapiens, UniProt P37231); assay: Displacement of Fluoromone from GST-tagged recombinant human PPARgamma ligand binding domain by LanthaScreen TR-FRET assay
T2 sequence (P37231 whole entry): T1 sequence (whole entry)

[4] = biological target: T2, Peroxisome proliferator-activated receptor gamma; assay: Transactivation of GAL4-fused human PPARgamma ligand binding domain expressed in African green monkey COS7 cells after 42 hrs by dual luciferase reporter gene assay; format: cell-based, COS-7

Activity [1] [%]	inhibition [2] [%]	Structure (SMILES)	further results
9.8		CC(C)(CC(=O)O)CC(=O)N1CCCN(c2nccc(C(F)(F)F)n2)CC1	
14.4		N#Cc1c(SCc2ccccc2)nc2c(c1/C=C\c1ccccc1)CCC2	
7.8		Cc1c(NS(=O)(=O)c2ccc(S(=O)(=O)c3ccccc3)s2)c(=O)n(-c2ccccc2)n1C	
2.7		Oc1c(O)c(CN2CCCCC2)c2ccccc2c1CN1CCCCC1	
9.8		Cc1[nH]c2ccccc2c1SCc1nnc(SCc2ccccc2)n1C	
12		O=C(O)c1cn(C2CCCCC2)c2ccccc2c1=O	
	91	CCCc1nc2c(C)cc(-c3nc4ccccc4n3C)cc2n1Cc1ccc(-c2ccccc2C(=O)O)cc1 [TELMISARTAN]	EC50 [3]: 700 nM
23.7	99	O=S(=O)(Nc1cc(Cc2cc(NS(=O)(=O)c3ccccc3)cc(C(F)(F)F)c2)cc(C(F)(F)F)c1)c1ccccc1	EC50 [4]: 3400 nM; EC50 [3]: 600 nM
9.1		O=c1n(Cc2ccc(Cl)cc2Cl)c2ccccc2n1Cc1ccc(Cl)cc1Cl	
41.9	86	O=C(CN1c2ccccc2Sc2ccccc21)NNC(=S)NCc1ccccc1	EC50 [4]: 21700 nM; EC50 [3]: 2800 nM
7		Cc1ccc(Sc2c(C(=O)O)cnc3c2c(C)nn3C)cc1	
12.3		O=C(CSc1nnc(SCC(=O)NCCSCc2ccco2)s1)NCCSCc1ccco1	

Second part, the compound before the results:

Structure (SMILES)	Activity [1] [%]	inhibition [2] [%]	further results
Cc1cc(Oc2nc(NCCSC(C)(C)C)nc(Oc3cc(C)c(Cl)c(C)c3)n2)cc(C)c1Cl	9		
COc1ccc(CCNc2ccc(C(F)(F)F)cc2/N=C/c2cc(Cl)cc(Cl)c2O)cc1OC	9.9		
COc1nc(-c2ccc(OCc3ccccc3)cc2OCc2ccc(F)cc2)cc(-c2ccc(C)cc2)c1C#N	9.5		
Cc1ccc(S(=O)(=O)n2nc(C)c(Sc3nccn3C)c2C)cc1	10.1		
O=S(=O)(c1ccc(Cl)cc1)c1cnn(S(=O)(=O)c2ccc(Cl)cc2Cl)c1-c1ccc(Cl)cc1		80	EC50 [3]: 2100 nM
O=C(CSCc1ccc(Cl)c(Cl)c1)c1ccc(OCc2ccc([N+](=O)[O-])cc2)cc1	11.1		
Cc1noc(C)c1-c1nc(CS(=O)(=O)Cc2ccc(Cl)cc2)no1	12.8		
Cc1nn(C)c(Cl)c1S(=O)(=O)Nc1ccc(Oc2ccc(F)cc2)cc1	3		
CSc1nc(Sc2nnc(-c3cc(C(F)(F)F)cc(C(F)(F)F)c3)[nH]2)cc(Sc2nnc(-c3cc(C(F)(F)F)cc(C(F)(F)F)c3)[nH]2)n1		76	EC50 [3]: 5400 nM
COc1cc2c(cc1OC)C(/C=C1\SC(C(=O)c3cccs3)=NN1c1ccc(C)cc1)=NCC2		42	
O=S(=O)(CS(=O)(=O)Oc1cc(Cl)cc(Cl)c1)Oc1cc(Cl)cc(Cl)c1		48	
Cc1nc(CSc2nnc(-c3ccc(C(F)(F)F)cc3)n2Cc2ccco2)cs1	2.8		
Cc1noc(C)c1-c1noc(CSCc2ccc(Cl)cc2)n1	8.4		
N#CC(/N=C/c1cc(Cl)cc(Cl)c1O)=C(C#N)/N=C/c1cc(Cl)cc(Cl)c1O		46	
Cn1ccnc1SCc1nccn1Cc1ccc(Cl)cc1	8.1		
Cc1ccc(S(=O)(=O)Nc2ccc(Oc3cccnc3)nc2)cc1	6		
COc1ccc(-c2cn3cccc(OCc4ccc(Cl)c(Cl)c4)c3n2)cc1		60	EC50 [3]: 3100 nM
O=S(=O)(Nc1ccc(Oc2ccc(OC(F)(F)F)cc2)cc1)c1cc(Cl)c(Cl)cc1Cl		45	

Source: ChEMBL document CHEMBL3872226, “Evaluation of selected 3D virtual screening tools for the prospective identification of peroxisome proliferator-activated receptor (PPAR) γ partial agonists” (Eur J Med Chem, 2016)
